Laboratory results published in ChEMBL document CHEMBL4422629, “Discovery of an Orally Bioavailable and Central Nervous System (CNS) Penetrant mGlu7 Negative Allosteric Modulator (NAM) in Vivo Tool Compound: N-(2-(1 H-1,2,4-triazol-1-yl)-5-(trifluoromethoxy)phenyl)-4-(cyclopropylmethoxy)-3-methoxybenzamide (VU6012962)” (J Med Chem, 2019).
Calls of active or inactive are those of the source. The calls are words filed in the database; no cut-off is given here.

Tests used:
[1] = molecular target: Metabotropic glutamate receptor 7 (Rattus norvegicus, UniProt P35400); assay: Negative allosteric modulation of rat mGlu7 receptor expressed in HEK cells harboring Ga15 assessed as reduction in L-AP4-induced calcium flux preincubated for 142 secs followed by agonist addition and measured after 120 secs by Fluo-4-AM-dye based fluorescence assay; format: functional, cell-based
[2] = Fraction unbound in Sprague-Dawley rat plasma at 0.2 to 0.25 mg/kg, iv via cassette dosing measured up to 24 hrs post dose by LC/MS/MS analysis; format: ADME, organism-based; conditions: for fraction unbound at 24 h: Sprague-Dawley, plasma
[3] = Unbound fraction in Sprague-Dawley rat brain at 0.2 to 0.25 mg/kg, iv via cassette dosing measured up to 24 hrs post dose by LC/MS/MS analysis; format: ADME, organism-based
[4] = Total plasma concentration in Sprague-Dawley rat at 30 mg/kg, ip measured at 1 hr post dose by LC/MS/MS analysis; format: ADME, organism-based
Method in brief: (§1)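 Rat tissue distribution after a single 30 mg/kg ip dose, with compound measured in plasma, brain and CSF. Kp taken as tissue:plasma total ratio. Unbound levels used plasma protein binding and brain homogenate binding fractions.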

[5] = molecular target: 5-hydroxytryptamine receptor 2B (Homo sapiens) (UniProt P41595); assay: Binding affinity to cloned human 5-HT2B expressed in CHO-K1 cell membranes by radioligand displacement assay
Method in brief: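 Eurofins lead profiling panel of 68 GPCRs, ion channels and transporters, tested at 10 μM and read as percent activity.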

[6] = CSF to plasma permeability coefficient, Kp of the compound in Sprague-Dawley rat at 30 mg/kg, ip measured at 1 hr post dose by LC/MS/MS analysis; format: ADME, organism-based; method in brief: as §1
Mus musculus [7] = assay: Anti-anxiety activity in ip dosed C57Bl/6J mouse assessed as increase in total time spent in open arms by elevated zero maze assay; format: functional; conditions: read-out: MED
Method in brief: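 Mouse elevated zero maze after intraperitoneal dosing at several doses; read-out was total time in open arms. Analysis by one-way ANOVA with Bonferroni post hoc test against vehicle.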

[8] = molecular target: Metabotropic glutamate receptor 1 (Homo sapiens, UniProt Q13255); assay: Negative allosteric modulation of mGlu1 receptor (unknown origin)
[9] = molecular target: Metabotropic glutamate receptor 2 (Homo sapiens, UniProt Q14416); assay: Negative allosteric modulation of mGlu2 receptor (unknown origin)
Mus musculus [10] = assay: Reduction in locomotive activity in C57Bl/6J mouse assessed as reduction in total distance traveled in maze at 10 mg/kg, ip after 120 secs by elevated zero maze assay; format: ADME, organism-based; conditions: in vivo, 2 min
Method in brief: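 Elevated zero maze in mice dosed intraperitoneally; locomotion read as total distance traveled. Analysis by one-way ANOVA with Bonferroni post hoc test between doses.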

[11] = Drug level in C57Bl/6J mouse cerebrospinal fluid at 3 mg/kg, ip measured at 1 hr post dose by LC/MS/MS analysis; format: ADME, organism-based; conditions: read-out: Drug uptake
Method in brief: (§2)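 Mouse pharmacokinetic assessment at 3 mg/kg ip, sampled at the 1 h time point used in the behavioural tests.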

[12] = molecular target: Metabotropic glutamate receptor 3 (Homo sapiens, UniProt Q14832); assay: Negative allosteric modulation of mGlu3 receptor (unknown origin)
[13] = molecular target: Metabotropic glutamate receptor 5 (Homo sapiens, UniProt P41594); assay: Negative allosteric modulation of mGlu5 receptor (unknown origin)
[14] = molecular target: Metabotropic glutamate receptor 4 (Homo sapiens, UniProt Q14833); assay: Negative allosteric modulation of mGlu4 receptor (unknown origin)
[15] = Unbound brain concentration in Sprague-Dawley rat at 0.2 to 0.25 mg/kg, iv via cassette dosing measured up to 24 hrs post dose by LC/MS/MS analysis; format: ADME, organism-based; conditions: in vivo
Method in brief: (§3)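 Rat IV cassette study of plasma:brain levels. Brain Kp taken as total brain:plasma; Kp,uu corrected with the rat brain homogenate unbound fraction.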

[16] = Unbound brain to plasma concentration ratio in Sprague-Dawley rat at 30 mg/kg, ip measured at 1 hr post dose by LC/MS/MS analysis; format: ADME, organism-based; method in brief: as §1
[17] = Unbound brain-to-plasma concentration ratio in Sprague-Dawley rat brain at 0.2 to 0.25 mg/kg, iv via cassette dosing measured up to 24 hrs post dose by LC/MS/MS analysis; format: ADME, organism-based; method in brief: as §3
Mus musculus [18] = assay: Anxiolytic-like activity in C57Bl/6J mouse assessed as increase in total time spent in the light side of the chamber at 3 mg/kg, ip measured during 10-min testing period; format: functional, organism-based
Method in brief: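 Mouse light/dark box at 3 mg/kg ip, with fluoxetine 15 mg/kg ip as reference; read-out was total time in the light side. Analysis by one-way ANOVA with Dunnett's post hoc test against vehicle, plus Grubb's outlier test.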

[19] = Fraction unbound in mouse plasma at 0.2 to 0.25 mg/kg, iv via cassette dosing measured up to 24 hrs post dose by LC/MS/MS analysis; format: ADME, organism-based
[20] = Brain to plasma permeability coefficient, Kp of the compound in Sprague-Dawley rat at 30 mg/kg, ip measured at 1 hr post dose by LC/MS/MS analysis; format: ADME, organism-based; method in brief: as §1
[21] = molecular target: Metabotropic glutamate receptor 8 (Homo sapiens, UniProt O00222); assay: Negative allosteric modulation of mGlu8 receptor (unknown origin)
[22] = Plasma concentration in C57Bl/6J mouse at 3 mg/kg, ip measured at 1 hr post dose by LC/MS/MS analysis; format: ADME, organism-based; method in brief: as §2
[23] = Drug level in Sprague-Dawley rat cerebrospinal fluid at 30 mg/kg, ip measured at 1 hr post dose by LC/MS/MS analysis; format: ADME, organism-based; conditions: read-out: Drug uptake; method in brief: as §1
[24] = molecular target: Metabotropic glutamate receptor 6 (Homo sapiens, UniProt O15303); assay: Negative allosteric modulation of mGlu6 receptor (unknown origin)
[25] = Fraction unbound in Sprague-Dawley rat brain at 0.2 to 0.25 mg/kg, iv via cassette dosing measured up to 24 hrs post dose by LC/MS/MS analysis; format: ADME, organism-based
[26] = Total brain concentration in Sprague-Dawley rat at 30 mg/kg, ip measured at 1 hr post dose by LC/MS/MS analysis; format: ADME, organism-based; conditions: read-out: Drug uptake; method in brief: as §1
Mus musculus [27] = assay: Anxiolytic-like activity in C57Bl/6J mouse assessed as suppression of marble burying activity […], ip administered 45 mins before habituation for 15 mins and measured following 30 mins interval by marble burying assay; format: functional, organism-based; conditions: 3 mg/kg, in the assay text read “3 mg/kg” for “15 mg/kg”
Method in brief: (§4)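 Mouse marble-burying assay, ip dosing of test agent or fluoxetine, counting marbles buried. Analysis by one-way ANOVA with Dunnett's post hoc test against vehicle, plus Grubb's outlier test.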

[28] = Ratio of drug level in Sprague-Dawley rat cerebrospinal fluid at 30 mg/kg, ip measured at 1 hr post dose by LC/MS/MS analysis to Negative allosteric modulation of rat mGlu7 receptor expressed in HEK cells harboring Ga15; format: ADME, organism-based; conditions: in vivo
[29] = Oral bioavailability in Sprague-Dawley rat at 10 mg/kg measured up to 24 hrs by LC-MS/MS analysis; format: ADME, organism-based; conditions: in vivo
Method in brief: (§5)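 Rat discrete pharmacokinetics after iv and po (10 mg/kg) dosing, giving plasma clearance, Vss, half-life and oral bioavailability.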

[30] = Ratio of drug level in C57Bl/6J mouse cerebrospinal fluid at 3 mg/kg, ip measured at 1 hr post dose by LC/MS/MS analysis to negative allosteric modulation of rat mGlu7 receptor expressed in HEK cells harboring Ga15; format: ADME, organism-based; conditions: in vivo
[31] = Total brain concentration in Sprague-Dawley rat at 0.2 to 0.25 mg/kg, iv via cassette dosing measured up to 24 hrs post dose by LC/MS/MS analysis; format: ADME, organism-based; conditions: read-out: Drug uptake; method in brief: as §3
[32] = Brain to plasma permeability coefficient, Kp of the compound in Sprague-Dawley rat at 0.2 to 0.25 mg/kg, iv via cassette dosing measured up to 24 hrs post dose by LC/MS/MS analysis; format: ADME, organism-based; method in brief: as §3
[33] = Volume of distribution at steady state in Sprague-Dawley rat at 0.2 mg/kg, iv or 10 mg/kg, po measured up to 24 hrs by LC-MS/MS analysis; format: ADME, organism-based; conditions: in vivo; method in brief: as §5
[34] = Fraction unbound in Sprague-Dawley rat plasma at 30 mg/kg, ip measured at 1 hr post dose by LC/MS/MS analysis; format: ADME, organism-based; conditions: in vivo
Mus musculus [35] = assay: Anxiolytic-like activity in C57Bl/6J mouse assessed as suppression of marble burying activity at 3 mg/kg, ip administered 45 mins before habituation for 15 mins and measured following 30 mins interval by marble burying assay; format: functional, organism-based; method in brief: as §4
[36] = Half life in Sprague-Dawley rat at 0.2 mg/kg, iv or 10 mg/kg, po measured up to 24 hrs by LC-MS/MS analysis; format: ADME, organism-based; conditions: in vivo; method in brief: as §5
[37] = Fraction unbound in Sprague-Dawley rat brain at 30 mg/kg, ip measured at 1 hr post dose by LC/MS/MS analysis; format: ADME, organism-based; conditions: in vivo
Mus musculus [38] = assay: Anxiolytic-like activity in C57Bl/6J mouse assessed as increase in total time spent in the light side of the chamber at 15 mg/kg, ip measured during 10-min testing period; format: functional, organism-based
Method in brief: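 Mouse light/dark box anxiety model; single ip dose with a 1 h treatment time before testing. Read-out is total time spent in the light side of the chamber versus vehicle-treated controls. Groups compared by one-way ANOVA with Dunnett's post hoc test; all data points screened with Grubb's outlier test.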

Metabotropic glutamate receptor 7, sequence (P35400 whole entry): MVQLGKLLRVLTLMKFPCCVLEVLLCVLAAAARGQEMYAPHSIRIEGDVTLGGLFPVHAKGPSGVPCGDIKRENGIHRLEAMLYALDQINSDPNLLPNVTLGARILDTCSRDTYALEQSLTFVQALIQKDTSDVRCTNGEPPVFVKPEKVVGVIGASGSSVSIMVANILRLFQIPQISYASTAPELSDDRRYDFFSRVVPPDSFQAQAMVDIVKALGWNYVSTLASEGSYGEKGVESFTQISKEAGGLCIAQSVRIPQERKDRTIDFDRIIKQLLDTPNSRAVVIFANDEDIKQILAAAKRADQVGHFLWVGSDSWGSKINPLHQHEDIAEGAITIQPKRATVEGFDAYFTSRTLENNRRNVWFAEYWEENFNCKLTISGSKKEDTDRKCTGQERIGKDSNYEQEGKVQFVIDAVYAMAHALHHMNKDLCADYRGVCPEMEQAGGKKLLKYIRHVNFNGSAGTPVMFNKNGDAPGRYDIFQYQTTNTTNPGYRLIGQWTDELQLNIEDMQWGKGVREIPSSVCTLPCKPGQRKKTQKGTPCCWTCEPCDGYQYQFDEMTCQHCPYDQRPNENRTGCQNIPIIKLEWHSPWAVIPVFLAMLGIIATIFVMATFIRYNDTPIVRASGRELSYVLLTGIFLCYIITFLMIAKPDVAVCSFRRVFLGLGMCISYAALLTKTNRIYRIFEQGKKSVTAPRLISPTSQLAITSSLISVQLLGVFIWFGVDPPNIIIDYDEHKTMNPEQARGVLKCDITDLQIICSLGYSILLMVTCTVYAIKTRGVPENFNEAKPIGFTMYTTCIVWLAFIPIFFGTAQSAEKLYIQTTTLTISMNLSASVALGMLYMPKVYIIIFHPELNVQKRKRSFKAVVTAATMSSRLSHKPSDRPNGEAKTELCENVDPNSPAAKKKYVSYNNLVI
Metabotropic glutamate receptor 2, sequence (Q14416 whole entry): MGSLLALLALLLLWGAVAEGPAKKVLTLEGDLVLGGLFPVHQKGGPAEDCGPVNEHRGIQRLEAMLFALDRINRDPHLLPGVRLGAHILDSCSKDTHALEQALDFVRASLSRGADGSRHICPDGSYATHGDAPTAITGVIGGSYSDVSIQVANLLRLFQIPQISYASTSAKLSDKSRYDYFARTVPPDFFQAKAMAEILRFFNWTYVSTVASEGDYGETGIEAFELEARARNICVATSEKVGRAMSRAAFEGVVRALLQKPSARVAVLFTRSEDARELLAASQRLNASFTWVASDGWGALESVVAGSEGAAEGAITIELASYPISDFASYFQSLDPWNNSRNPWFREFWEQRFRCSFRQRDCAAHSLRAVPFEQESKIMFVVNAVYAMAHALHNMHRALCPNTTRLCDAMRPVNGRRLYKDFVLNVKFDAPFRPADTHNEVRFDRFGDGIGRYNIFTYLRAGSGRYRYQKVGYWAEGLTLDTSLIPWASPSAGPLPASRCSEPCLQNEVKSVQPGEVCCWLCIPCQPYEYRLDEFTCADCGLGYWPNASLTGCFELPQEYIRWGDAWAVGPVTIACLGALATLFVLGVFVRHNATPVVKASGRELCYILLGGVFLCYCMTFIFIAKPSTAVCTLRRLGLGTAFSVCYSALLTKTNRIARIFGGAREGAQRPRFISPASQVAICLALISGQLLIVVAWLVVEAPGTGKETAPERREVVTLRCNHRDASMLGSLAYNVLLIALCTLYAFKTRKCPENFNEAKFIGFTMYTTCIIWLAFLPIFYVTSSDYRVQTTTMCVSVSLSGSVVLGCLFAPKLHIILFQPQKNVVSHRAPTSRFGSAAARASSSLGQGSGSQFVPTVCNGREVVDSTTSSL
Metabotropic glutamate receptor 3, sequence (Q14832 whole entry): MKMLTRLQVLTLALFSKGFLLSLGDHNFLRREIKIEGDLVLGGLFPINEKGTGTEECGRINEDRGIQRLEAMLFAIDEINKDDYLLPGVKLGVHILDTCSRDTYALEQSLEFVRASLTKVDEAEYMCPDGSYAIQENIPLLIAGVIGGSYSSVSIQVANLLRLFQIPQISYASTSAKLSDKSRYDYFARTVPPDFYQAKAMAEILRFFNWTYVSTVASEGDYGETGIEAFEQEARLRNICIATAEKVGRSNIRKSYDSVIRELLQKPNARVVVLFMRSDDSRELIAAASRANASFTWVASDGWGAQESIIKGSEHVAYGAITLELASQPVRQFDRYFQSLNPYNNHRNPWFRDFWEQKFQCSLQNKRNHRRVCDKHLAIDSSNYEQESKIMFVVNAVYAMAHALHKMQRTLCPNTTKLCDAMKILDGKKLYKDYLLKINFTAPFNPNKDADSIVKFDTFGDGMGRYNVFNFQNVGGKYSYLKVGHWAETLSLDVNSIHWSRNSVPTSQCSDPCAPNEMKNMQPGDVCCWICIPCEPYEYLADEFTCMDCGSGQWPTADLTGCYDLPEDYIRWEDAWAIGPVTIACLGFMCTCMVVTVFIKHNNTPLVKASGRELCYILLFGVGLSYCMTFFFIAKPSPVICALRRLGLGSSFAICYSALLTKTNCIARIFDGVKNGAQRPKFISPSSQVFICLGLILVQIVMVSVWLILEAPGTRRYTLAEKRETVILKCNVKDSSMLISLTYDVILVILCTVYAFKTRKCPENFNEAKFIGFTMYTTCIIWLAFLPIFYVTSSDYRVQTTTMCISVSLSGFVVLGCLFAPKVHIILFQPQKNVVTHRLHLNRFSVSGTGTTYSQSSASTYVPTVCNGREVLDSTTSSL
Metabotropic glutamate receptor 6, sequence (O15303 whole entry): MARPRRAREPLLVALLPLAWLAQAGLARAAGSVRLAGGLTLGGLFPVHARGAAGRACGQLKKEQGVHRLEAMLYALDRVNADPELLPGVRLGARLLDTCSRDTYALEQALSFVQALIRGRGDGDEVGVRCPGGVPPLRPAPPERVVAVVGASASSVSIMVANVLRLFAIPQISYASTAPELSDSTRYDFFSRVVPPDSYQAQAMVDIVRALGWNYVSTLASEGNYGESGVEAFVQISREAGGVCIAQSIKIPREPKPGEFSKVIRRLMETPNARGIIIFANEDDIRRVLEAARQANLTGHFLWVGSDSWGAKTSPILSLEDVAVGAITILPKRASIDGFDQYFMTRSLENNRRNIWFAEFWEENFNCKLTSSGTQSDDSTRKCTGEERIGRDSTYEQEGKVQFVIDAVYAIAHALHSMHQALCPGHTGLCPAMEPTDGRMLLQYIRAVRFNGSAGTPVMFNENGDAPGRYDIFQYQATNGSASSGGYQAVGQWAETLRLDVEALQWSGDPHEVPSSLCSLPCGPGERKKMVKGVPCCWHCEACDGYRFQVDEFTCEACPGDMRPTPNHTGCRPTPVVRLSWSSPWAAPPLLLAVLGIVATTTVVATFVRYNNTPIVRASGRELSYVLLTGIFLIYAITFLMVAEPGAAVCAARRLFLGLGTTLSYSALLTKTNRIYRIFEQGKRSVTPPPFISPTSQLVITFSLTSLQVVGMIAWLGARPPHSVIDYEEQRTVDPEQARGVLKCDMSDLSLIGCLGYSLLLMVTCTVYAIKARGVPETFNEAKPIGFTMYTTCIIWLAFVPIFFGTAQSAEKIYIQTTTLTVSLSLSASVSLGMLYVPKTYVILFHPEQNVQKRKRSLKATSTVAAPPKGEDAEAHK
Metabotropic glutamate receptor 5, sequence (P41594 whole entry): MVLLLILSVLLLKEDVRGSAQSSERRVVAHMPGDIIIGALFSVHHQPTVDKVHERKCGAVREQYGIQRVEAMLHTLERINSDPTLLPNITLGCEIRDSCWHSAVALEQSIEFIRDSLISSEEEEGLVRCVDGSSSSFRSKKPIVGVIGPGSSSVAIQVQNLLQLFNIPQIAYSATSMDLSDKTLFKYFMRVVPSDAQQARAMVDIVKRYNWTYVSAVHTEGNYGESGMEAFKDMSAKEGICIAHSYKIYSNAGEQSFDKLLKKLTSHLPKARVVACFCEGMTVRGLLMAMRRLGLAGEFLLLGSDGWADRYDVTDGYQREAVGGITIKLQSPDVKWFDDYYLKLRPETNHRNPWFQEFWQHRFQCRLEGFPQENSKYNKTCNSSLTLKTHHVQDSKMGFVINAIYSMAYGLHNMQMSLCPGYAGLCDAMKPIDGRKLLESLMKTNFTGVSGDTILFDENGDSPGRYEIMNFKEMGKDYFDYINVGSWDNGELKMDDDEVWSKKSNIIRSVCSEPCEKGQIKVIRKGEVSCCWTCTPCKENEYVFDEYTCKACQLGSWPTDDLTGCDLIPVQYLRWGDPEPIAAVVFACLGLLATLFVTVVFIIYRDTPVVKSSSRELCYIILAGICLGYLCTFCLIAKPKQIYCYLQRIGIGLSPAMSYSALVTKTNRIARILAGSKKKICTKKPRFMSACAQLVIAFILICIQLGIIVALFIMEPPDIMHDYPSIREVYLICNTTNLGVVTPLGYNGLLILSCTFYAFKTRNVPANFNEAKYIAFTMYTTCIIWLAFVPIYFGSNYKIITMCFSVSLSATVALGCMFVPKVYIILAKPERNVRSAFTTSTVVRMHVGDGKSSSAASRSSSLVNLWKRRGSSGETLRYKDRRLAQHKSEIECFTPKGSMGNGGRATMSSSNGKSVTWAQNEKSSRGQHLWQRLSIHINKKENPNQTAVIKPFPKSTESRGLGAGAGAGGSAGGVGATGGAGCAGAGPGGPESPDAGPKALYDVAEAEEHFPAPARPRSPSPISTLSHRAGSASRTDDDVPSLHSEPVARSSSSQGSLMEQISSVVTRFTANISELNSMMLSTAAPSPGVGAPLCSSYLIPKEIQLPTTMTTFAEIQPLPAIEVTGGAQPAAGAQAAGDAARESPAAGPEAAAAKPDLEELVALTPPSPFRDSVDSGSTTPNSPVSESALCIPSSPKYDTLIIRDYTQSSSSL

For `COc1ccc(CCCNc2cc(Cl)ccc2-n2cncn2)cc1OC`, the IC50 [1] was greater than 10 µM.
For `COc1ccc(CNc2cc(Cl)ccc2-n2cncn2)cc1OC`, the IC50 [1] was 7.9 µM.
Work on `COc1cc(F)c(OCCNc2cc(OC(F)(F)F)ccc2-n2cncn2)cc1OC` yielded a fraction unbound at 24 h [2] of 0.01 to 0.03, an IC50 [1] of 1.2 µM and a fraction unbound at 24 h [3] of less than 0.003.
For `COc1ccc(CNc2cc(OC(F)(F)F)ccc2-n2cncn2)cc1OC`, the fraction unbound at 24 h [2] was 0.01 to 0.03, the IC50 [1] was 5.9 µM and the fraction unbound at 24 h [3] was less than 0.003.
For `COc1ccc(CCCNc2cc(OC(F)(F)F)ccc2-n2cncn2)cc1OC`, the fraction unbound at 24 h [2] was 0.01 to 0.03, the IC50 [1] was 1.6 µM and the fraction unbound at 24 h [3] was less than 0.003.
Work on `COc1cc(C(=O)Nc2cc(OC(F)(F)F)ccc2-n2cncn2)ccc1OCC1CCCC1` yielded an IC50 [1] of 2.8 µM.
With `COc1cc(F)c(CCCNc2cc(OC(F)(F)F)ccc2-n2cncn2)cc1OC` the fraction unbound at 24 h [2] was 0.01 to 0.03, the IC50 [1] was 1.3 µM and the fraction unbound at 24 h [3] was less than 0.003.
For `COc1cc(F)c(OCCNc2cc(Cl)ccc2-n2cncn2)cc1OC`, the IC50 [1] was greater than 10 µM.
For `COc1cc(C(=O)Nc2cc(OC(F)(F)F)ccc2-n2cncn2)ccc1OCc1ccccc1`, the IC50 [1] was 3.1 µM.
Molecule `COc1cc(C(=O)Nc2cc(OC(F)(F)F)ccc2-n2cncn2)ccc1OCC(C)C` has an IC50 [1] of 1.2 µM.
With `COc1cc(C(=O)Nc2cc(OC(F)(F)F)ccc2-n2cncn2)ccc1OCC1CCC1` the IC50 [1] was 1.4 µM.
`COc1cc(F)c(CCCNc2cc(Cl)ccc2-n2cncn2)cc1OC` showed an IC50 [1] greater than 10 µM.
Work on `COc1cc(C(=O)Nc2cc(OC(F)(F)F)ccc2-n2cncn2)ccc1OCC1CC1` yielded a concentration at 1 h [4] of 598 nM, an Activity [5] greater than 50% and a Kp [6] of 2.15. The minimal effective dose (Mus musculus [7]) was 3 mg/kg, the IC50 [8] was greater than 10 µM and the IC50 [9] was greater than 10 µM. For the same molecule, the Activity (Mus musculus [10]) was “Toxic”, the concentration at 1 h [11] was 883 nM and the IC50 [12] was greater than 10 µM. For the same molecule, the IC50 [13] was greater than 10 µM, the IC50 [14] was greater than 10 µM and the “Drug uptake(free)” value [15] was 3.4 nM. The “K(p,uu,brain)” value [16] was 0.38, the “K(p,uu,brain)” value [17] was 0.75 and the Activity (Mus musculus [18]) was “Active”. It also gave a Fu ([2]; in vivo, 24 h) of 0.028, a fraction unbound at 24 h [19] of 0.026 and an IC50 [1] of 0.35 µM. It also gave a Kp [20] of 1.24, an IC50 [21] greater than 10 µM and a concentration at 1 h [22] of 303 nM. The concentration at 1 h [23] was 1300 nM, the IC50 [24] was greater than 10 µM and the fraction unbound at 24 h [25] was 0.009. The concentration at 1 h [26] was 745 nM, the Activity (Mus musculus [27]) was “Active” and the Ratio [28] was 3.8. It also gave an F [29] of 74.9%, a Ratio [30] of 2.5 and a concentration at 24 h [31] of 375 nM. The Kp [32] was 2.35, the fraction unbound at 24 h [3] was 0.009 and the Vdss [33] was 1.9 L/kg. For the same molecule, the “Cp(f)” value [34] was 16.7 nM, the Activity (Mus musculus [35]) was “Active” and the t1/2 [36] was 40 min. The “Drug uptake(free)” value [37] was 6.4 nM.
With `CNCCC(Oc1ccc(C(F)(F)F)cc1)c1ccccc1` (centres undefined) the Activity (Mus musculus [38]) was “Active”.
For `COc1cc(C(=O)Nc2cc(OC(F)(F)F)ccc2-n2cncn2)ccc1OCC(F)(F)F`, the IC50 [1] was greater than 30 µM.
